Results taken from ChEMBL document CHEMBL1152432, “2-Arylamino-4-amino-5-aroylthiazoles. "One-pot" synthesis and biological evaluation of a new class of inhibitors of tubulin polymerization” (J Med Chem, 2009).

What was measured:
HeLa [1] = test: Antiproliferative activity against human HeLa cells after 2 days by coulter counter method; format: functional, cell-based; details: 48 h
In short: (§1)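 Cells seeded at 300,000-500,000 cells/mL, mixed 1:1 with compound dilutions and incubated 2 days at 37 °C. Cell number counted by Coulter counter. Mean ± SE of at least three independent experiments.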

CCRF-CEM = test: Antiproliferative activity against human CEM cells after 2 days by coulter counter method; format: functional, cell-based; details: 48 h; in short: as §1
HeLa [2] = test: Cell cycle arrest in human HeLa cells assessed as accumulation at G2/M phase at 30 nM after 24 hrs uisng propidium iodide staining by flow cytometry; format: functional
In short: (§2)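 Exponentially growing HeLa cells (5×10^5) treated 24 h. Floating and trypsinized cells pooled, fixed in ice-cold 70% ethanol, lysed with RNaseA buffer and stained with propidium iodide. DNA histograms acquired by flow cytometry. Percentages of G1, S and G2/M phases calculated on living cells, with the sub-G1 peak also scored.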

HeLa [3] = test: Cell cycle arrest in human HeLa cells assessed as accumulation at G1 phase at 30 nM after 24 hrs uisng propidium iodide staining by flow cytometry; format: functional; in short: as §2
MOLT-4 = test: Antiproliferative activity against human MOLT4 cells after 2 days by coulter counter method; format: functional, cell-based; details: MOLT-4, 48 h; in short: as §1
L1210 = test: Antiproliferative activity against mouse L1210 cells after 2 days by coulter counter method; format: functional, cell-based; details: L1210, 48 h
In short: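 Cells seeded at 300,000-500,000 cells/mL, mixed 1:1 with compound dilutions and incubated 2 days at 37 °C. Cell number counted by Coulter counter. IC50 is the concentration giving 50% inhibition of proliferation, taken from dose-response curves. Mean ± SE of at least three independent experiments.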

[4] = Inhibition of bovine brain tubulin polymerization by turbidimetry; design: species or system Bos taurus
In short: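 Purified bovine brain tubulin (10 μM) preincubated with varying compound concentrations in glutamate buffer at 30 °C, then chilled to 0 °C. GTP added, mixtures warmed to 30 °C in a recording spectrophotometer and assembly followed turbidimetrically.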

FM3A = test: Antiproliferative activity against mouse FM3A cells after 2 days by coulter counter method; format: functional, cell-based; details: 48 h; in short: as §1
HeLa [5] = test: Cell cycle arrest in human HeLa cells assessed as accumulation at S phase at 30 nM after 24 hrs uisng propidium iodide staining by flow cytometry; format: functional; in short: as §2
HeLa [6] = test: Induction of apoptosis in human HeLa cells assessed as appearance of hypodiploid cells after 24 hrs using propidium iodide staining by flow cytometry; format: functional, cell-based
In short: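 HeLa cells (5×10^5, exponential growth) exposed to a range of concentrations for 24 h, then ethanol-fixed (70%, ice-cold), RNaseA-treated and propidium iodide-stained for flow cytometry. Apoptotic fraction taken as the cells forming a sub-G1 peak.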

HeLa [7] = test: Cell cycle arrest in human HeLa cells assessed as accumulation at subG1 phase at 30 nM after 24 hrs uisng propidium iodide staining by flow cytometry; format: functional; in short: as §2
Bos taurus = species on record: Bos taurus; test: Displacement of [3H]colchicine from bovine brain tubulin at 1 uM
In short: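 Reaction mixtures held 1 μM bovine brain tubulin, 5 μM [3H]colchicine and 1 μM test compound. Inhibition of radiolabelled colchicine binding to tubulin was measured.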

SMILES | IC50 (HeLa [1]) | IC50 (CCRF-CEM) | Activity (HeLa [2]) | Activity (HeLa [3]) | IC50 (MOLT-4) | IC50 (L1210) | IC50 [4] | IC50 (FM3A) | Activity (HeLa [5]) | Activity (HeLa [6]) | Activity (HeLa [7]) | inhibition (Bos taurus)
COc1cc(C(=O)c2sc(Nc3ccc(C)cc3)nc2N)cc(OC)c1OC | 0.086 µM | 0.041 µM | 50.5% | 32.1% | 0.021 µM | 0.031 µM | 0.72 µM | 0.015 µM | 17.4% | Dose-dependent effect | 18.9% | 87%
Nc1nc(Nc2ccccc2)sc1C(=O)c1ccccc1 | 6.1 µM | 3.9 µM |  |  | 7.3 µM | 8.1 µM |  | 8.2 µM |  |  |  | 35%
COc1ccc(/N=c2/[nH]c(N)c(C(=O)c3ccc(OC)cc3)s2)cc1 | 0.33 µM | 1.2 µM |  |  | 0.32 µM | 0.47 µM |  | 0.63 µM |  |  |  | 
COc1ccc(C(=O)c2sc(Nc3ccc(Cl)cc3)nc2N)cc1 | > 10 µM | > 10 µM |  |  | > 10 µM | > 10 µM |  | > 10 µM |  |  |  | 
COc1ccc(C(=O)c2sc(Nc3ccccc3)nc2N)cc1 | > 10 µM | 9.1 µM |  |  | 6.9 µM | > 10 µM |  | > 10 µM |  |  |  | 
COc1cccc(Nc2nc(N)c(C(=O)c3ccccc3)s2)c1 | 3.2 µM | 2.9 µM |  |  | 1.5 µM | 8.2 µM | 3.6 µM | 5 µM |  |  |  | 43%
COc1ccc(C(=O)c2sc(Nc3ccccc3)nc2N)cc1OC | 6 µM | 6.9 µM |  |  | 5.5 µM | > 10 µM |  | > 10 µM |  |  |  | 
Cc1ccc(Nc2nc(N)c(C(=O)c3ccccc3)s2)cc1 | 0.9 µM | 0.37 µM |  |  | 0.21 µM | 2.8 µM |  | 1.5 µM |  |  |  | 
COc1ccc(Nc2nc(N)c(C(=O)c3ccc([N+](=O)[O-])cc3)s2)cc1 | 0.35 µM | 0.031 µM |  |  | 0.029 µM | 0.28 µM |  | 0.31 µM |  |  |  | 
COc1ccc(Nc2nc(N)c(C(=O)c3ccccc3OC)s2)cc1 | 0.017 µM | 0.017 µM | 40.1% | 38.5% | 0.018 µM | 0.031 µM | 1.4 µM | 0.052 µM | 20.4% | Dose-dependent effect | 28.6% | 77%
Cc1ccc(Nc2nc(-n3ccnc3C)cs2)cc1 | 0.53 µM | 1.5 µM |  |  | 0.51 µM | 1.8 µM | 4 µM | 1.2 µM |  |  |  | 58%
COc1ccc(Nc2nc(N)c(C(=O)c3cccc(OC)c3)s2)cc1 | 0.037 µM | 0.0099 µM | 39.2% | 40% | 0.004 µM | 0.035 µM | 1.4 µM | 0.05 µM | 20.8% |  | 9.6% | 84%
COc1cc(C(=O)c2sc(Nc3ccc(Cl)cc3)nc2N)cc(OC)c1OC | 0.18 µM | 0.19 µM |  |  | 0.11 µM | 0.42 µM |  | 0.42 µM |  |  |  | 
COc1ccc(Nc2nc(N)c(C(=O)c3ccccc3)s2)cc1 | 0.23 µM | 0.3 µM |  |  | 0.23 µM | 0.85 µM |  | 0.73 µM |  |  |  | 
COc1cc(C(=O)c2sc(Nc3ccc(F)cc3)nc2N)cc(OC)c1OC | 0.44 µM | 0.4 µM |  |  | 0.28 µM | 0.9 µM |  | 0.058 µM |  |  |  | 
COc1cccc(Nc2nc(N)c(C(=O)c3cc(OC)c(OC)c(OC)c3)s2)c1 | 1 µM | 1.3 µM |  |  | 0.53 µM | 2.1 µM |  | 2 µM |  |  |  | 
Nc1nc(Nc2ccc(F)cc2)sc1C(=O)c1ccccc1 | > 10 µM | > 10 µM |  |  | > 10 µM | > 10 µM |  | > 10 µM |  |  |  | 
COc1ccc(Nc2nc(N)c(C(=O)c3cc(OC)c(OC)c(OC)c3)s2)cc1 | 0.56 µM | 1.1 µM |  |  | 0.48 µM | 1.5 µM |  | 2.2 µM |  |  |  | 
COc1ccccc1C(=O)c1sc(Nc2ccccc2)nc1N | 1.2 µM | 0.73 µM |  |  | 1.3 µM | 1.1 µM |  | 1.1 µM |  |  |  | 
COc1ccc(Nc2nc(N)c(C(=O)c3ccc(OC)c(OC)c3)s2)cc1 | 0.052 µM | 0.01 µM | 48.8% | 35.7% | 0.037 µM | 0.038 µM | 2.8 µM | 0.071 µM | 15.5% | Dose-dependent effect | 17.8% | 63%
COc1ccc(C(=O)c2sc(Nc3ccc(F)cc3)nc2N)cc1 | > 10 µM | > 10 µM |  |  | > 10 µM | > 10 µM |  | > 10 µM |  |  |  | 
COc1cc(C(=O)c2sc(Nc3ccccc3)nc2N)cc(OC)c1OC | 0.014 µM | 0.0094 µM | 42.3% | 32.1% | 0.006 µM | 0.018 µM | 2.5 µM | 0.023 µM | 25.6% | Dose-dependent effect | 22.2% | 75%
COc1ccc(/C=C\c2cc(OC)c(OC)c(OC)c2)cc1O [COMBRETASTATIN A4] |  |  |  |  |  |  | 1.4 µM |  |  |  |  | 
Nc1nc(Nc2ccc(Cl)cc2)sc1C(=O)c1ccccc1 | > 10 µM | > 10 µM |  |  | > 10 µM | > 10 µM |  | > 10 µM |  |  |  | 
COc1cccc(C(=O)c2sc(Nc3ccccc3)nc2N)c1 | 1.7 µM | 2.3 µM |  |  | 1.3 µM | 7.6 µM |  | 6.2 µM |  |  |  | 
COc1ccc(Nc2nc(N)c(C(=O)c3ccc(Br)cc3)s2)cc1 | 0.079 µM | 0.039 µM |  |  | 0.016 µM | 0.11 µM |  | 0.1 µM |  |  |  | 
COc1ccc(Nc2nc(N)c(C(=O)c3ccc(Cl)cc3)s2)cc1 | 0.083 µM | 0.019 µM | 64% | 17.1% | 0.013 µM | 0.084 µM | 1.1 µM | 0.059 µM | 18.9% | Dose-dependent effect | 23.3% | 89%
